{
  "source": "paper PMC4382910",
  "about": "(Angewandte Chemie (International ed. in English), 2014)",
  "tested_on": "HeLa cells",
  "assay": "Protein fatty-acylation levels in cells by chemical reporter alk-14",
  "assay_type": "cell-based, human",
  "conditions": "nuclear lysates, in-gel fluorescence, Sirt2 inhibitor",
  "method_in_brief": "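HeLa cells with Sirt2 perturbed by siRNA knockdown or a selective Sirt2 inhibitor were cultured with fatty-acid chemical reporter alk-14. After harvest, cytosolic and nuclear lysates were prepared and core histones extracted. Reporter-labeled proteins were conjugated to a rhodamine dye by azide-alkyne click chemistry, and fatty-acylation levels were compared by fluorescence.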",
  "data": [
    {"molecule": "N#C/C(=C\\c1ccc(-c2cc(Cl)ccc2Cl)o1)C(=O)Nc1cccc2ncccc12", "note": "[AGK2]", "values": [
      {"measurement": "labeling of core histones by alk-14", "result": "enhanced"}
    ]}
  ]
}
